IDH1 R132H inh = IDH1 R132H (human) inhibition; O75874; IDH1 R132H reductase, diaphorase/resazurin fluorescence, 60 min; inhibition, % at 10 µM; 70,000 compounds, 0.18% hits; AID 624101; in the data active = inhibition above about 34%; inconclusive = no clear call, values can overlap the other calls; inactive = below about 11%;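 also: 0% = DMSO and 100% = no enzyme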
Target sequence (O75874 whole entry R132H): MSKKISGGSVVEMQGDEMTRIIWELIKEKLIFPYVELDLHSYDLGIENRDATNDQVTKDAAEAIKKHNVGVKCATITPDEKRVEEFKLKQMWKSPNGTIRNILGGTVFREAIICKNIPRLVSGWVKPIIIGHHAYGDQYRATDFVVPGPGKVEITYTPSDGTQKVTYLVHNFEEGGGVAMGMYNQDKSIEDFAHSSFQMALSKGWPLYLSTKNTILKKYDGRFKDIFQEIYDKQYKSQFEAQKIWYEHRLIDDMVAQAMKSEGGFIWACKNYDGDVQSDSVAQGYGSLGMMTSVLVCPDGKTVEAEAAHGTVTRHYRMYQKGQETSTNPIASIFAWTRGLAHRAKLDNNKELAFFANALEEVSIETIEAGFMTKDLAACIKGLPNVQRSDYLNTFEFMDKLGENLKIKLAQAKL
T cruzi growth-1 = T. cruzi proliferation inhibition | 77,000 compounds, 5.9% hits | T. cruzi beta-gal in NIH3T3, GalScreen luminescence, 90 h | inhibition, % at 8.34 µM | AID 624255;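 active = mean inhibition above about 93%, with at least 55% of replicates each passing it, limit read from the data, passing the limit was not always enough; inconclusive = only one of those two conditions holds; inactive = neither condition holds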
Pf Dd2 growth = P. falciparum Dd2 growth inhibition; SYBR Green, 72 h; active compounds read low; activity change, % at 10 µM; 94,000 compounds, 2.3% hits; AID 1159554; in the data active = activity change below about -80%; inconclusive = no clear call, values can overlap the other calls
KDM4C inh = KDM4C (human) demethylase inhibition; Q9H3R0; GST-KDM4C 2-372, H3K9me3 peptide, LANCE TR-FRET; inhibition, % at 12.5 µM; 96,000 compounds, 0.15% hits; AID 720574;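 active = mean replicate inhibition above about 25%, with at least 55% of replicates also reaching it, limit read from the data, passing the limit was not always enough; inconclusive = only one of those two conditions met; inactive = neither condition met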
Target sequence (Q9H3R0 2-372 limits assumed): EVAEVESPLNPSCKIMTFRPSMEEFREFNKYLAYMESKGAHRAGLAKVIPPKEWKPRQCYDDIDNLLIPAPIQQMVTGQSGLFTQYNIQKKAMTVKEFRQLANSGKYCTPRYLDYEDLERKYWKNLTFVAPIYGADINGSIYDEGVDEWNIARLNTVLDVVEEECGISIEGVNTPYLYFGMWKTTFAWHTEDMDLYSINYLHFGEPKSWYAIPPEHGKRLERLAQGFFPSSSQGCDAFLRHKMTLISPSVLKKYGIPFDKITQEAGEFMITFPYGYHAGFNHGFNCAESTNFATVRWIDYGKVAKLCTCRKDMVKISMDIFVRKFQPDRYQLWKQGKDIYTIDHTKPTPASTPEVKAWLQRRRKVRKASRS
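Material: GST-tagged GASC-1 (JMJD2C) catalytic fragment, aa 2-372. Input: enzyme final amount 10 nM. Medium: HEPES buffer, pH 7.5, plus ascorbate. Reagent: H3K9me3 peptide substrate, Fe(II), 2-oxoglutarate. Doses: single dose. Times: reaction 30 min RT, detection step 1 h RT. Measured by: LANCE TR-FRET. Evaluation: Fall in 671/618 emission ratio as inhibition.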
T cruzi growth-2 = blocks T. cruzi growth in NIH3T3 host cells; shares compounds with T cruzi growth-1; T. cruzi beta-gal in NIH3T3, GalScreen luminescence, 90 h; inhibition, % at 8.35 µM; 5,600 compounds, 72% hits;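 active = mean replicate inhibition above about 95% and at least 55% of replicates individually reaching it, limit read from the data; inconclusive = only one of the two criteria is met; inactive = neither criterion is met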
T cruzi growth-3 = Trypanosoma cruzi proliferation inhibition. shares compounds with T cruzi growth-1. T. cruzi beta-gal in NIH3T3, GalScreen luminescence, 90 h. inhibition, % at 2.09 µM. 5,600 compounds, 21% hits. AID 651740;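 active = mean inhibition above about 95%, with at least 55% of replicates also reaching it, limit read from the data; inconclusive = meets just one of the two conditions; inactive = meets neither condition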;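 also: plate controls were neutral control median for no effect and positive control median for full effect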
3T3 cytotox = kills mouse NIH/3T3 fibroblasts | cytotoxicity (signal decrease), % at 8.35 µM | 5,600 compounds, 14% hits | AID 651742 | shares compounds with T cruzi growth-1 | NIH/3T3 viability, CellTiter-Glo ATP luminescence, 90 h;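 active = mean signal decrease across replicates above about 35% based on untreated-well scatter, with enough replicates individually passing, limit read from the data; inconclusive = no rule stated though some were filed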;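 also: 0% = median of neutral control wells and 100% = median of positive control wells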
NIH3T3 tox 2 = cytotoxicity in mouse NIH/3T3 fibroblasts | shares compounds with T cruzi growth-1 | NIH/3T3 viability, CellTiter-Glo ATP luminescence, 90 h | inhibition, % at 24.9 µM | 5,600 compounds, 56% hits | AID 651744;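 active = mean loss of cell viability signal at or above a set limit, and enough replicates individually reaching it; inconclusive = meets only the mean limit or only the replicate share; inactive = meets neither condition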;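 also: 0% = median of neutral control wells and 100% = median of positive control wells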
* marks the source's active call; other numbers are inactive results; ? = inconclusive; / = no result shown. Shown are actives, neighbours in structure and some others; about 5.8% of the full set was active somewhere.

SMILES | IDH1 R132H inh | T cruzi growth-1 | Pf Dd2 growth | KDM4C inh | T cruzi growth-2 | T cruzi growth-3 | 3T3 cytotox | NIH3T3 tox 2
O=C(Nc1ccccc1)c1ccc(CNc2nccc(-c3cccnc3)n2)cc1 | 0.1 | / | / | / | / | / | / | /
CCOC(=O)COc1ccc(-c2nc3c([nH]2)c(=O)n(C)c(=O)n3C)cc1OC | 0.3 | / | / | / | / | / | / | /
N#C[C@@H]1[C@@H](c2ccc(C3=CCCCC3)cc2)[C@@H](CO)N1C(=O)NC1CCCCC1 | / | 98.3* | 11.2 | 0.8 | 104.3* | 63.1 | 53.9* | 64.3*
CCOC(=O)c1ccc(NC(=O)Cn2cc(C#N)c3ccccc32)cc1 | 0.0 | / | / | / | / | / | / | /
COc1ccccc1NC(=O)CSc1n[nH]c(-c2ccncc2)n1 | -0.3 | / | / | / | / | / | / | /
O=C(Nc1ccc(F)cc1)N1CCCCN2[C@H](CO)[C@@H](c3ccc(-c4ccccc4F)cc3)[C@H]2C1 | / | 103.7* | -53.3 | / | 97.1* | ? | 57.5* | 105.2*
CCCC#Cc1ccc([C@@H]2[C@@H](CO)N(C(=O)C3CC3)[C@H]2C#N)cc1 | / | 101.3* | -13.9 | 2.3 | 97.7* | 69.9 | -4.9 | 35.8*
C[C@H](CO)N1C[C@H](C)[C@@H](CN(C)Cc2cccc(F)c2)Oc2ncc(C#CCN(C)C)cc2C1=O | -0.4 | -75.3 | -31.4 | 3.3 | / | / | / | /
CC(C)CC#Cc1ccc2c(c1)O[C@H](CN(C)C(=O)C1CCC1)[C@@H](C)CN([C@H](C)CO)S2(=O)=O | / | 93.4 | -45.7 | -0.8 | / | / | / | /
CC(C)CC#Cc1ccc2c(c1)O[C@@H](CN(C)Cc1ccncc1)[C@@H](C)CN([C@@H](C)CO)S2(=O)=O | 2.1 | 122.0* | -67.9 | 6.1 | 108.6* | 93.5 | 7.5 | 108.5*
Cc1ccc(-c2csc3ncnc(SCC(=O)Nc4ccccc4F)c23)cc1 | 0.0 | / | / | / | / | / | / | /
CC(=O)O[C@H]1[C@H](Oc2cc(O)cc(O)c2C(=O)c2cccc(O)c2)O[C@H](CO)[C@@H](OC(=O)c2ccccc2)[C@@H]1O | -0.6 | / | / | / | / | / | / | /
C[C@@H]1CCCCO[C@@H](CN(C)C(=O)Nc2ccc(C(F)(F)F)cc2)[C@H](C)CN([C@H](C)CO)C(=O)c2cc(NS(=O)(=O)c3ccc(Cl)cc3)ccc2O1 | 4.5 | ? | -38.4 | -0.5 | 77.4 | 118.5* | -5.3 | 3.2
O=C(Nc1ccccc1F)N1CCCCN2[C@H](CO)[C@H](c3ccc(/C=C/c4ccccc4)cc3)[C@@H]2C1 | / | 116.0* | -3.0 | -0.1 | 96.3* | 113.1* | 44.5* | 57.5*
COc1cccc(N(CC(=O)Nc2c(C)cc(C)cc2C)S(C)(=O)=O)c1 | 0.2 | / | / | / | / | / | / | /
CC(C)(C)[S@](=O)N1Cc2cc(C(=O)N[C@H]3CCN(Cc4ccccc4)C3)nc(-c3cccc(-c4ccncc4)c3)c2[C@@H]1CCO | / | / | -78.2 | -0.9 | / | / | / | /
COc1ccccc1-c1ccc([C@@H]2[C@@H](C#N)N(C(=O)C3CCC3)[C@@H]2CO)cc1 | / | 98.4* | 11.4 | -1.3 | 83.1 | 18.5 | -2.7 | 1.1
Cn1cnc(S(=O)(=O)N2CCCCN3[C@H](C2)[C@@H](c2ccc(-c4cccc(F)c4)cc2)[C@@H]3CO)c1 | / | 103.3* | 34.4 | 0.4 | 96.3* | 5.2 | 5.6 | ?
COc1ccc(-c2ccc([C@H]3[C@@H](CO)N4CCCCN(S(=O)(=O)c5cccs5)C[C@@H]34)cc2)cc1 | / | 107.4* | 1.6 | -1.3 | 116.3* | 89.5 | 22.5 | 9.8
CN1C(=O)c2cc(NC(=O)c3ccc(F)c(F)c3)ccc2OC[C@@H]2O[C@@H](CC(=O)N[C@H]3CCN(Cc4ccccc4)C3)CC[C@H]21 | / | 98.7* | / | -3.9 | ? | 84.1 | -18.6 | -1.2
CN(C)C(=O)c1ccc(-c2ccc([C@H]3[C@@H](CO)N4CCCCN(C(=O)C5CCCC5)C[C@@H]34)cc2)cc1 | / | ? | 15.0 | / | 110.4* | 92.9 | -20.0 | -1.8
O=C(C[C@@H]1CC[C@@H]2[C@H](COC[C@@H](O)CN2Cc2cccc(C(F)(F)F)c2)O1)NCc1ccccc1 | / | 33.7 | 7.3 | -0.8 | / | / | / | /
O=C(c1ccccn1)N1CC[C@@H]2[C@H]1c1cc(-c3ccc(F)cc3)ccc1N[C@@H]2CO | / | 105.2* | 16.3 | -1.6 | 107.3* | 63.1 | 15.0 | 30.2*
Cc1cccc(-c2ccc([C@@H]3[C@@H](CO)N4CCCCN(C(=O)c5cccnc5)C[C@@H]34)cc2)c1 | / | 100.1* | -6.6 | -1.1 | 32.3 | -7.4 | 2.0 | 19.1
C[C@@H]1CN([C@@H](C)CO)S(=O)(=O)c2ccc(-c3ccccc3)cc2O[C@H]1CN(C)CC1CCCC1 | -1.1 | 95.5* | -78.5 | 2.0 | 96.6* | 106.0* | 58.0* | 103.7*
SMILES | IDH1 R132H inh | T cruzi growth-1 | Pf Dd2 growth | KDM4C inh | T cruzi growth-2 | T cruzi growth-3 | 3T3 cytotox | NIH3T3 tox 2
C[C@H](CO)N1C[C@H](C)[C@H](CN(C)Cc2ccc(-c3ccccc3)cc2)Oc2ccc(NC(=O)Nc3ccc(C(F)(F)F)cc3)cc2C1=O | 3.6 | 80.7* | 18.1 | 0.3 | 98.4* | 87.9 | 13.6 | 105.2*
C[C@H](CO)N1C[C@H](C)[C@@H](CN(C)CC2CC2)Oc2ccc(NS(=O)(=O)c3cccs3)cc2C1=O | -0.2 | 23.8 | 4.8 | -0.3 | / | / | / | /
C[C@H]1CN([C@@H](C)CO)S(=O)(=O)c2ccc(-c3cccc(F)c3)cc2O[C@@H]1CN(C)C(=O)c1cccc(F)c1 | 2.2 | 83.3 | -54.2 | -1.7 | / | / | / | /
C[C@@H]1CN([C@@H](C)CO)S(=O)(=O)c2ccc(-c3ccccc3F)cc2O[C@H]1CN(C)C | -1.0 | 113.9* | -18.1 | 2.2 | 54.3 | 16.9 | 22.9 | 77.5*
Cn1c(=O)c2c(ncn2CC(=O)Nc2ccc(Br)cc2F)n(C)c1=O | 1.6 | / | / | / | / | / | / | /
COc1ccc(-c2ccc([C@H]3[C@@H](CO)N4CCCCN(C(=O)c5ccc6c(c5)OCO6)C[C@@H]34)cc2)cc1 | / | 117.6* | -43.5 | 0.3 | 107.1* | 92.6 | 45.9* | 43.2*
CCOC(=O)c1c(NC(=O)c2ccc(C)c(S(=O)(=O)N3CCCCCC3)c2)sc2c1CCC2 | 0.1 | / | / | / | / | / | / | /
Cc1cc(C)c(OCC(=O)Nc2ncc(I)cc2C)c(Cl)c1 | -0.1 | / | / | / | / | / | / | /
COc1ccc(-c2ccc3c(c2)O[C@@H](CN(C)C(=O)c2ccccc2F)[C@@H](C)CN([C@H](C)CO)S3(=O)=O)cc1 | -2.2 | 85.6 | -73.0 | -3.5 | / | / | / | /
COCC(=O)N1CCCCN2[C@H](CO)[C@H](c3ccc(C#Cc4ccccc4)cc3)[C@@H]2C1 | / | ? | 11.9 | 0.3 | 98.8* | 37.1 | 44.2* | 69.0*

Screening data from PubChem BioAssay.
